In article PMC3418399 (Molecular microbiology, 2012):
Entries after “also recorded” stand apart in the source; their conditions may differ. Like-named read-outs stand apart in the source and are kept apart here. Non-standard residues stand in square brackets, D forms with d.

Experiments:
human red blood cells = assay: Hemolysis; type: cell-based; details: for lysis of red blood cells: ≤100 μM
[1] = tested on: human epithelial (HEp2) cells; assay: Toxicity for cultured human epithelial cells; type: cell-based
[2] = target: T1, CaCdr1p-mediated rhodamine 6G efflux in AD/CaCDR1 cells (Candida albicans, UniProt P43071); assay: Glucose-dependent rhodamine 6G efflux in whole cells; type: cell-based
T1 sequence (P43071 whole entry, the tested form may be a part): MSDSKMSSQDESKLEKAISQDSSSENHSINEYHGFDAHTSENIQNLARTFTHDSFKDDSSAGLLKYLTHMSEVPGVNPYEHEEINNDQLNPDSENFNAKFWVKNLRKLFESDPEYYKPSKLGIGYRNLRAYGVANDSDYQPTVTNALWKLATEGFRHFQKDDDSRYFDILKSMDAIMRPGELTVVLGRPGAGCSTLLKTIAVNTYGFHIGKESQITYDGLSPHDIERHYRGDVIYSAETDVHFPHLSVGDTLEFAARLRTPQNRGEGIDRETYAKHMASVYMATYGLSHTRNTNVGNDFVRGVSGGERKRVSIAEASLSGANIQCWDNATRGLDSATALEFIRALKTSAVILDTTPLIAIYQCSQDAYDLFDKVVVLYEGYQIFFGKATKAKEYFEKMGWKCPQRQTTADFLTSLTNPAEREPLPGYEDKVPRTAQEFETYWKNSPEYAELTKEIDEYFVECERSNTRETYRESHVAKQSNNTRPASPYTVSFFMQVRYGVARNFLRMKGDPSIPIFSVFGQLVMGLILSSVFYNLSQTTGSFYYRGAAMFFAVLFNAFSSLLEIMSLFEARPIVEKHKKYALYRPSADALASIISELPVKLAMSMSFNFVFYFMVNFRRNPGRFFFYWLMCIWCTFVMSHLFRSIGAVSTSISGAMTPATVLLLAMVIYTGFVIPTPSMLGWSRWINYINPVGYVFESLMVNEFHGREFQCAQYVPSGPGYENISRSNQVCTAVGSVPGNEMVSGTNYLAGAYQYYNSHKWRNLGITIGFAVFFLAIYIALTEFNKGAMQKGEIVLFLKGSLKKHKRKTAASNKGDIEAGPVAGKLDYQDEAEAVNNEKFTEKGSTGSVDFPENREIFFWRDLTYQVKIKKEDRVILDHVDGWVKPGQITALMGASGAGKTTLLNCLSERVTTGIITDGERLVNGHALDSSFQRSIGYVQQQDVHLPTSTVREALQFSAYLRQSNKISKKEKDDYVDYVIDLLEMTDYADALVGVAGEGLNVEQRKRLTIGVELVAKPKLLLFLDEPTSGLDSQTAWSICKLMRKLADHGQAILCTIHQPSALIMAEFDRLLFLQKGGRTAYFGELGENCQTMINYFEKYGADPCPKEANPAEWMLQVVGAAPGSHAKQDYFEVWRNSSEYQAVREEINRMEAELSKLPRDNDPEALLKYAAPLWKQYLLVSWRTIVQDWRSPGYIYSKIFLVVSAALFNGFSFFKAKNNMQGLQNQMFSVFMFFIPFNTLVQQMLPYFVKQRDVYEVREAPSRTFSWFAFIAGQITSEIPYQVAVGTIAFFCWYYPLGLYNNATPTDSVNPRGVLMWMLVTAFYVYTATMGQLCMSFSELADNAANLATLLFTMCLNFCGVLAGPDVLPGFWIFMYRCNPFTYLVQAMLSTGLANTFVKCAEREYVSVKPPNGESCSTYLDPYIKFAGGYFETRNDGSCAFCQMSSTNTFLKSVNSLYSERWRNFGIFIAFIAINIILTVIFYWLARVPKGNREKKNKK

[3] = tested on: AD/CDR1 (Wild type CaCdr1p; AD/CaCDR1B); assay: Agarose diffusion FLC chemosensitization assay; type: cell-based, Saccharomyces cerevisiae; details: for chemosensitization of cells overexpressing CaCdr1p to FLC: ~6 nmole/disk, FLC 40 μg ml^−1
[4] = tested on: S. cerevisiae AD/CaCDR1 variants; assay: Spontaneous variants resistant to FLC chemosensitization; type: cell-based, Saccharomyces cerevisiae
Pma1p ATPase = target: T2, Pma1p ATPase (Saccharomyces cerevisiae, UniProt P05030); assay: Pma1p ATPase assay; type: biochemical; details: read-out: IC50 Pma1p ATPase; pH 7.0, 10 μM oligomycin
T2 sequence (P05030 1-918): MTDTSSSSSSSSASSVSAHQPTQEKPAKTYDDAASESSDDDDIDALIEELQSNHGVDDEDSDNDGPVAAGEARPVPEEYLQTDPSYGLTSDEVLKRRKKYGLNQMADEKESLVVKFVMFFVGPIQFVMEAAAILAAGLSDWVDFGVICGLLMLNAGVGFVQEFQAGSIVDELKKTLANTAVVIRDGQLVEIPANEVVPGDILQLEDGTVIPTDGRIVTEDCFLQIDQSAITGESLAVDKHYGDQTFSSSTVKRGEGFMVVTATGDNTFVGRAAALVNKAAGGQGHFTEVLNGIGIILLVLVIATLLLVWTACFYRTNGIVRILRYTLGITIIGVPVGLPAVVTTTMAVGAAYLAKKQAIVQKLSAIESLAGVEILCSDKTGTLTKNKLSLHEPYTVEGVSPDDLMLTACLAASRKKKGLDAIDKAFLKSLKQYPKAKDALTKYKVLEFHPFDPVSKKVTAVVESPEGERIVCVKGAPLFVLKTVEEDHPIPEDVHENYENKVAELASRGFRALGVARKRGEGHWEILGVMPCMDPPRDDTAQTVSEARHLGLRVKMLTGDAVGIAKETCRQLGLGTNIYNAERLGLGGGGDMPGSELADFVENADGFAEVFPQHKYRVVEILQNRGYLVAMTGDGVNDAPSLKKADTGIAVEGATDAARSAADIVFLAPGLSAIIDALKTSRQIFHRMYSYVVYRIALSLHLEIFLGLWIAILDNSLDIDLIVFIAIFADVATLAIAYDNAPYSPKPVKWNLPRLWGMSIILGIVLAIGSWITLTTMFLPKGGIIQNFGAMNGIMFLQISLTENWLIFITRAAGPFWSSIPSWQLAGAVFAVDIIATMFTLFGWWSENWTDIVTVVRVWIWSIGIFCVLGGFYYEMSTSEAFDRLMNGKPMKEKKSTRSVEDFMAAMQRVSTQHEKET

EL6 (CaCdr1p Q1445R) = assay: MIC, liquid microdilution; type: cell-based, Saccharomyces cerevisiae; details: EL6, Q1445R; RC21 and rhodamines; CSM pH 7.0, 30°C, 48 h
[5] = target: T1, CaCdr1p-mediated rhodamine 6G efflux in AD/CaCDR1 cells; details: 1.25 μM; S. cerevisiae strain overexpressing CaCdr1p; ref Holmes et al., 2008; cited from earlier work
C. albicans strain CIA4 = assay: Agarose diffusion / checkerboard FLC chemosensitization; type: cell-based, Candida albicans; details: FLC-susceptible strain CIA4; 7.5 nmole RC21
In short: (§1)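 Agarose diffusion on C. albicans clinical isolates. Base CSM-ura with FLC at the indicated concentration was solidified with 0.6% agarose. Cells were layered over it in CSM-ura overlay (0.4% agarose plus FLC). Crude, non-HPLC-purified test peptide (7.5 nmole) was dried on a paper disk at 37 °C for 1-2 h and placed on the overlay. Plates were incubated at 30 °C for 48 h, and inhibition-zone diameters were compared with and without FLC.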

C. albicans MML610 = details: 0.62 μM; FLC-susceptible parental strain MML610; ref Holmes et al., 2008; cited from earlier work
AD/pABC3 (Control) [6] = assay: Agarose diffusion FLC chemosensitization assay; type: cell-based, Saccharomyces cerevisiae; details: presence or absence of FLC at 1/4 MIC
CaCdr2p = details: 1.25 μM; strain overexpressing CaCdr2p; ref Holmes et al., 2008; cited from earlier work
EL1/TM2 (CaCdr1p G547R) = assay: MIC, liquid microdilution; type: cell-based, Saccharomyces cerevisiae; details: EL1/TM2, G547R; RC21 and rhodamines; CSM pH 7.0, 30°C, 48 h
[7] = tested on: AD/pABC3 or AD/CaCDR1 cells; assay: Rhodamine 6G uptake in de-energised cells; type: cell-based, Saccharomyces cerevisiae; details: concentrations <20 μM
In short: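 Host S. cerevisiae and Cdr1p-expressing cells were harvested at log phase, washed, and suspended in 50 mM HEPES-NaOH pH 7.0. They were de-energised with 5 mM 2-deoxyglucose (30 °C, 30 min), then given 15 μM R6G ± test peptide at OD600 1.0. Samples taken at time intervals were boiled 10 min in SDS/mercaptoethanol/Tris pH 6.8 lysis buffer. Released R6G was quantified fluorimetrically against a standard curve in lysis buffer.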

[8] = tested on: AD/CDR1 (Wild type CaCdr1p); assay: MIC, liquid microdilution; type: cell-based, Saccharomyces cerevisiae; details: AD/CDR1, Wild type; RC21 and rhodamines; CSM pH 7.0, 30°C, 48 h
C. albicans MML611 = details: 0.62 μM; FLC-resistant MML611; ref Holmes et al., 2008; cited from earlier work
[9] = tested on: C. albicans strain MML33 (deleted of both copies of CDR1); assay: Agarose diffusion / checkerboard FLC chemosensitization; type: cell-based, Candida albicans; details: 7.5 nmole RC21
In short: as §1

AD/pABC3 (Control) [10] = assay: MIC, liquid microdilution; type: cell-based, Saccharomyces cerevisiae; details: AD/pABC3, Control; RC21 and rhodamines; CSM pH 7.0, 30°C, 48 h
EL4-1 (CaCdr1p Q1226K) = assay: MIC, liquid microdilution; type: cell-based, Saccharomyces cerevisiae; details: EL4-1, Q1226K; RC21 and rhodamines; CSM pH 7.0, 30°C, 48 h
EL3 (CaCdr1p Q714K) = assay: MIC, liquid microdilution; type: cell-based, Saccharomyces cerevisiae; details: EL3, Q714K; RC21 and rhodamines; CSM pH 7.0, 30°C, 48 h
TM5 (CaCdr1p V674F) = assay: MIC, liquid microdilution; type: cell-based, Saccharomyces cerevisiae; details: TM5, V674F; RC21 and rhodamines; CSM pH 7.0, 30°C, 48 h
Cdr1p ATPase = Cdr1p ATPase (Candida albicans, UniProt P43071); assay: CaCdr1p ATPase inhibition assay; type: biochemical
Chain of Cdr1p ATPase (P43071 whole entry): as the sequence (P43071 whole entry, the tested form may be a part) above

EL4-2 (CaCdr1p Q1226R) = assay: MIC, liquid microdilution; type: cell-based, Saccharomyces cerevisiae; details: EL4-2, Q1226R; RC21 and rhodamines; CSM pH 7.0, 30°C, 48 h

C[C@@H]1[C@H](O)[C@@H](C)/C=C/C=C/C=C/C=C/C=C/C=C/C=C/[C@H](O[C@@H]2O[C@H](C)[C@@H](O)[C@H](N)[C@@H]2O)C[C@@H]2O[C@](O)(C[C@@H](O)C[C@@H](O)[C@H](O)CC[C@@H](O)C[C@@H](O)CC(=O)O[C@H]1C)C[C@H](O)[C@H]2C(=O)O [Amphotericin B]
concentration causing complete lysis of red blood cells (human red blood cells; human): 3 µM
concentration rendering human epithelial cells inviable ([1]; human): 15 µM

D-NH2-FFKW(Mtr)QRRR-CONH2 [RC21v1]
concentration required to obtain a significant effect on R6G efflux ([2]; effect independent of glucose, non-specific membrane permeabilization): At least 40 μM
chemosensitization of CaCdr1p-dependent FLC resistance ([3]; agarose diffusion assays, amount not stated (partly data not shown)): ineffective
chemosensitization of cells overexpressing CaCdr1p to FLC ([3]; agarose diffusion): inactive

RC21v2: HPLC-purified RC21 derivative with a single Mtr group attached to one of its three C-terminal arginine residues (FFKWQRRR)
Resistance to FLC chemosensitization ([4]; variant R1, Q714K, External loop 3): High
Resistance to FLC chemosensitization ([4]; variant R2, Q1445K, External loop 6): High
Resistance to FLC chemosensitization ([4]; variant R3, Q1226K, External loop 4): High
Resistance to FLC chemosensitization ([4]; variant R4, Q1226K, External loop 4): High
lysis of red blood cells (human red blood cells): did not lyse; also recorded: did not hemolyse
inhibition of glucose-dependent R6G efflux ([2]; 1.25 μM, after 5 minutes of preincubation): fully inhibited
IC50 (Pma1p ATPase): 5 µM
effect on growth or viability of a human epithelial cell line ([1]; 100 μM (≤100 μM in Fig. 7 legend)): did not affect; also recorded: did not kill
chemosensitization of yeast over-expressing CaCdr1p to FLC ([3]; ~5.5 nmol per disk, agarose diffusion): chemosensitized
chemosensitization of cells overexpressing CaCdr1p to FLC ([3]; agarose diffusion): chemosensitized

D-NH2-FFKWQRRR-CONH2 + Mtr (H-[dF][dF][dK][dW][dQ][dR][dR][dR]-NH2; also: + Mtr, position not given here) [RC21]
Resistance to FLC chemosensitization ([4]; variant C1, Q1226K, External loop 4): High
Resistance to FLC chemosensitization ([4]; variant C2, G547R, TMD1, TMS2): High
Resistance to FLC chemosensitization ([4]; variant E1, V674F, TMD1, TMS5): Moderate
Resistance to FLC chemosensitization ([4]; variant E2, V674F, TMD1, TMS5): Moderate
Resistance to FLC chemosensitization ([4]; variant F1, Q1226K, External loop 4): High
Resistance to FLC chemosensitization ([4]; variant F2, Q1226K, External loop 4): High
Resistance to FLC chemosensitization ([4]; variant F3, Q714K, External loop 3): High
Resistance to FLC chemosensitization ([4]; variant HE2, Q1226R, External loop 4): High
MIC (EL6 (CaCdr1p Q1445R)): 20 µM
inhibition of glucose-dependent R6G efflux [5]: 90%
effect on FLC susceptibility (C. albicans strain CIA4): conferred increased FLC susceptibility
lysis of red blood cells (human red blood cells): did not lyse; also recorded: did not hemolyse
inhibition of glucose-dependent R6G efflux (C. albicans MML610): detectably inhibited
effect on growth of strain AD/pABC3 (AD/pABC3 (Control) [6]): no effect
effect on glucose-dependent R6G efflux (CaCdr2p): no effect
MIC (EL1/TM2 (CaCdr1p G547R)): 20 µM
effect on the rate of uptake of R6G [7]: no significant effect
MIC [8]: 20 µM
IC50 (Pma1p ATPase): 5 µM
inhibition of glucose-dependent R6G efflux (C. albicans MML611): 90%
effect on FLC susceptibility [9]: minor effect
MIC (AD/pABC3 (Control) [10]): >20 µM
MIC (EL4-1 (CaCdr1p Q1226K)): 20 µM
MIC (EL3 (CaCdr1p Q714K)): 20 µM
MIC (TM5 (CaCdr1p V674F)): 20 µM
inhibition of FLC resistance mediated by over-expression in S. cerevisiae of CaCdr1p ([3]; crude RC21 6 nmole/disk, FLC at 1/4 MIC): inhibited FLC resistance
increase in potency against CaCdr1p ATPase activity during deconvolution (Cdr1p ATPase; IC50 = 20 → 1.3 μM): 16 fold
mode of inhibition of CaCdr1p ATPase (Cdr1p ATPase; preincubation of membranes with ATP): not a competitive inhibitor
MIC (EL4-2 (CaCdr1p Q1226R)): 20 µM

D-NH2-FFKWQRRR-CONH2 (H-[dF][dF][dK][dW][dQ][dR][dR][dR]-NH2)
IC50 (Pma1p ATPase): 5 µM
